Experiments:
[1] = Cytotoxicity against mock-infected human Huh7.5 cells assessed as reduction in cell viability incubated for 5 hrs by MTT assay; assay type: cell-based, Huh-7; conditions: mock-infected Huh7.5 cells
Summary of the method: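 Mock-infected Huh7.5 cells run alongside the JFH1-Luc antiviral assay with 3-fold serial dilutions. Viability read by MTT assay to give CC50.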

Hepatitis C virus = assay: Antiviral activity against recombinant HCV genotype 2a JFH1 infected in human […] for 5 hrs measured on day 3 post infection by luciferase reporter gene assay; assay type: functional, organism-based, Hepacivirus hominis; conditions: JFH-1, Huh-7
Summary of the method: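 Huh7.5 cells infected with JFH1-Luc virus (MOI 0.004) for 5 h at 37 °C with 3-fold serial dilutions of compound. Renilla luciferase read from lysates on day 3 postinfection to derive EC50.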

[2] = Selectivity index, ratio of CC50 for mock-infected human Huh7.5 cells to EC50 for recombinant HCV genotype 2a JFH1; set-up: species or system Huh-7
Summary of the method: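 Huh7.5 cells infected with JFH1-Luc virus (MOI 0.004, 5 h, 37 °C) in the presence of 3-fold serial dilutions. EC50 came from Renilla luciferase on day 3. CC50 came from MTT viability of mock-infected Huh7.5 cells treated in parallel. SI = CC50/EC50.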

| Compound | CC50 at 5 h [1] | EC50 (Hepatitis C virus) | Ratio CC50/EC50 [2] |
| --- | --- | --- | --- |
| COc1ccc(CCC(=O)N(c2ccc(OC)c(OC)c2)C(C(=O)NC2CCCCC2)c2ccc(Cl)cc2)cc1 (configuration not stated) | 57.4 µM | 31.1 µM | 1.8 |
| COc1ccc(N(C(=O)Cc2c[nH]c3ccccc23)C(C(=O)NC2CCCCC2)c2ccc(OC)c(OC)c2OC)cc1OC (configuration not stated) | 27.1 µM | > 27.1 µM | – |
| COc1ccc([N+](=O)[O-])c(C(=O)N(CCc2ccc(OC)c(OC)c2)C(C(=O)NC2CCCCC2)c2ccc([N+](=O)[O-])cc2)c1 (configuration not stated) | > 100 µM | 34.8 µM | >2.8 |
| COc1ccc(N(C(=O)c2cc(C)ccc2C)C(C(=O)NC2CCCCC2)c2ccc([N+](=O)[O-])cc2)cc1OC (configuration not stated) | 68.3 µM | 7.9 µM | 8.6 |
| CC(=O)N(c1ccc(C(C)C)cc1)C(C(=O)NC1CCCCC1)c1ccc(Cl)cc1 (configuration not stated) | 89.2 µM | 10.8 µM | 8.2 |
| COc1cccc(CCC(=O)N(c2ccc(OC)c(OC)c2)C(C(=O)NC2CCCCC2)c2ccc(O)cc2)c1 (configuration not stated) | 51.5 µM | 15.5 µM | 3.3 |
| O=C(NC1CCCCC1)C(c1ccc(Cl)cc1)N(C(=O)Cc1c[nH]c2ccccc12)c1ccccc1 (configuration not stated) | 10.2 µM | 3.3 µM | 3.1 |
| COc1ccc(N(C(=O)Cc2c[nH]c3ccccc23)C(C(=O)NC2CCCCC2)c2ccc(F)cc2)cc1 (configuration not stated) | 63.6 µM | 26.5 µM | 2.4 |
| O=C(NC1CCCCC1)C(c1ccccc1)N(C(=O)Cc1c[nH]c2ccccc12)c1ccccc1 (configuration not stated) | 30.5 µM | > 30.5 µM | – |
| CC(C)c1ccc(N(C(=O)c2ccccc2)C(C(=O)NC2CCCCC2)c2ccc(Cl)cc2)cc1 (configuration not stated) | 64.5 µM | 6.7 µM | 9.6 |
| COc1ccc(C(C(=O)NC2CCCCC2)N(C(=O)Cc2c[nH]c3ccccc23)c2ccccc2)cc1OC (configuration not stated) | 22.5 µM | > 22.3 µM | – |
| NC(=O)c1ncn([C@@H]2O[C@H](CO)[C@@H](O)[C@H]2O)n1 [RIBAVIRIN] | > 100 µM | 16.3 µM | >6.1 |
| CCCCCNC(=O)C(c1ccc2c(c1)OCO2)N(C(=O)CCCC)c1ccc(OC)c(OC)c1 (configuration not stated) | 32.2 µM | > 32.2 µM | – |
| COc1ccc(N(C(=O)c2cccc(C)c2C)C(C(=O)NC2CCCCC2)c2ccc(O)cc2)cc1OC (configuration not stated) | 69.8 µM | 11.4 µM | 6.1 |
| COc1ccc(CCC(=O)N(c2ccc(C(C)C)cc2)C(C(=O)NC2CCCCC2)c2ccc(Cl)cc2)cc1 (configuration not stated) | > 100 µM | > 100 µM | – |
| COc1ccc(N(C(=O)Cc2c[nH]c3ccccc23)C(C(=O)NC2CCCCC2)c2ccc([N+](=O)[O-])cc2)cc1 (configuration not stated) | 8.5 µM | 2.5 µM | 3.4 |
| COc1ccc(CCN(C(=O)c2ccccc2)C(C(=O)NC2CCCCC2)c2ccc([N+](=O)[O-])cc2)cc1OC (configuration not stated) | > 100 µM | 8.9 µM | >11.2 |
| COc1cccc(CCN(C(=O)c2ccc(Cl)nc2)C(C(=O)NC2CCCCC2)c2ccc([N+](=O)[O-])cc2)c1 (configuration not stated) | > 100 µM | 7.2 µM | >13.8 |
| COc1ccccc1N(C(=O)Cc1c[nH]c2ccccc12)C(C(=O)NC1CCCCC1)c1cc(OC)c(OC)c(OC)c1 (configuration not stated) | 23.2 µM | > 23.2 µM | – |
| COc1ccc(CCC(=O)N(c2ccc(Br)cc2)C(C(=O)NC2CCCCC2)c2ccc([N+](=O)[O-])cc2)cc1 (configuration not stated) | 9.8 µM | 6.1 µM | 1.6 |
| COc1cc(C(C(=O)NC2CCCCC2)N(C(=O)Cc2c[nH]c3ccccc23)c2ccccc2)cc(OC)c1OC (configuration not stated) | 36.8 µM | 16.3 µM | 2.2 |

Source: ChEMBL document CHEMBL3751796, “Structure-Based Discovery of Novel Cyclophilin A Inhibitors for the Treatment of Hepatitis C Virus Infections” (J Med Chem, 2015)
